Measurements pooled from the literature.
Target: Ephrin type-A receptor 4 (EPHA4, Homo sapiens, UniProt P54764)

SMILES | test | conditions | measurement | result
CCC(=O)N[C@@H]1CC[C@H](C(=O)N(C)c2ccc(-c3nc4ccccc4o3)cc2)C1 | cell-free assay, competition with immobilised ligand | 1 µM | remaining binding | 100%
COc1cc(Nc2cnc(C#N)c(O[C@H](C)CN(C)C)n2)ncc1-c1cnn(C)c1 | enzyme activity, inhibitor, radiometric | 10 µM | remaining activity | 41%
Cn1nc(C(F)(F)F)cc1-c1cnc(N2CCc3cc(S(=O)(=O)Nc4c(F)cc(Cl)cc4F)cc(N4CCCC4=O)c32)nc1 | cell-free assay, competition with immobilised ligand | 1 µM | remaining binding | 97%
CCCS(=O)(=O)Nc1ccc(F)c(C(=O)c2c[nH]c3ncc(-c4ccc(Cl)cc4)cc23)c1F | enzyme activity, inhibitor | 1 µM | inhibition | < 10%
Nc1ncnc2occ(-c3ccc(NC(=O)Nc4cc(C(F)(F)F)ccc4F)cc3)c12 | cell-free assay | 20 µM | remaining signal | 0%
O=C1NC(=O)c2cc(Nc3ccc(F)cc3)c(Nc3ccc(F)cc3)cc21 | cell-free assay | 0.5 µM | remaining signal | 94%
CNC(=O)c1cc2c(Oc3ccc(NC(=O)C4(C(=O)Nc5ccc(F)cc5)CC4)cc3)ccnc2cc1OC | enzyme activity, inhibitor, radiometric | 1 µM | inhibition | 83%
N#CC1(c2ccccn2)CCN(Cc2cc(C(=O)N3CCCC3)c(=O)n3ccccc23)CC1 | cell-free assay, competition with immobilised ligand | 1 µM | remaining binding | 89%
CN1CC(Oc2cnc(C#N)cc2-c2ccn3nc(NC(=O)C4CC4)cc3c2)C1 | enzyme activity, inhibitor | 1 µM | inhibition | 11%
FC(F)c1nc2ccccc2n1-c1nc(N2CCOCC2)nc(N2CCOCC2)n1 | enzyme activity, inhibitor | 10 µM | remaining activity | 87%
CC(C)(C)c1nc2c(s1)c1nc(N)ncc1c1ccc(NS(=O)(=O)c3c(F)cccc3F)c(F)c12 | enzyme activity, inhibitor, radiometric | 1 µM | remaining activity | 99%
O=C1Nc2ccc(Cl)cc2C1=Cc1cc(Cl)c(O)c(Cl)c1 | cell-free assay | 0.5 µM | remaining signal | 93.1%
COc1cc2ncnc(Nc3ccc(Oc4ccccc4)cc3C)c2cc1OC | enzyme activity, inhibitor | 1 µM | inhibition | 10%
Cc1ccc(C(=O)NCc2ccsc2)cc1C#Cc1cn(C(C)C)c2ncnc(N)c12 | enzyme activity, inhibitor | 1 µM | activity vs control | 6%
Cc1c(NC(=O)c2cc(C(N)=O)nc3cc(F)ccc23)c(C(F)(F)F)nn1Cc1ccc(C#N)cc1 | cell-free assay, competition with immobilised ligand | 1 µM | remaining binding | 99%
Cc1ccc(Nc2nccc(N(C)c3ccc4c(C)n(C)nc4c3)n2)cc1S(N)(=O)=O | enzyme activity, inhibitor | 10 µM | inhibition | 28%
O=C(Nc1cnn(-c2csc(C(=O)NC3COC3)c2)c1)Nc1c(F)cccc1Cl | enzyme activity, inhibitor | 5 µM | remaining activity | 89.1%
CNC(=O)c1cc(Oc2ccc(NC(=O)Nc3ccc(Cl)c(C(F)(F)F)c3)cc2)ccn1 | enzyme activity, inhibitor | 10 µM | inhibition | 56%
O=C(NCc1ncc(C(F)(F)F)cc1Cl)c1ccc2c(c1)C1(CCS(=O)(=O)CC1)[C@@H](C1CC1)N2S(=O)(=O)c1ccc(F)cc1 | cell-free assay, competition with immobilised ligand | 1 µM | remaining binding | 97%
O=C(Nc1cnn(-c2csc(C(=O)NC3COC3)c2)c1)Nc1ccccc1Cl | enzyme activity, inhibitor | 5 µM | remaining activity | 100%
CCN(CC)c1ccc(C2=NNC(=O)CC2C)cc1[N+](=O)[O-] (centres unmarked) | enzyme activity, inhibitor | 10 µM | remaining activity | 85%
CCN(CC)CCNC(=O)c1c(C)[nH]c(/C=C2\C(=O)Nc3ccc(F)cc32)c1C | enzyme activity, inhibitor | 10 µM | inhibition | 46%
Cc1noc([C@H]2C[C@@H](c3ccc(C(F)(F)F)cc3)CN(C(=O)N3CCS(=O)(=O)C3)C2)n1 | cell-free assay, competition with immobilised ligand | 1 µM | remaining binding | 100%
COc1cc(/C=C/C(=O)CC(=O)/C=C/c2ccc(O)c(OC)c2)ccc1O | enzyme activity, inhibitor | 1 µM | activity vs control | 118%
Cc1ccc(NC(=O)c2ccc(C)c(C(F)(F)F)c2)cc1C#Cc1nn(C2CCC(O)CC2)c2ncnc(N)c12 (centres unmarked) | cell-free assay | 10 µM | remaining signal | -2%
Cc1nc(N2CC[C@@H](O)C2)ncc1-c1cc(C(F)(F)F)cc2[nH]ncc12 | cell-free assay, competition with immobilised ligand | 1 µM | remaining binding | 100%
